Data on 33 compounds can be found in ChEMBL document CHEMBL4715795, “Urolinin: The First Linear Peptidic Urotensin-II Receptor Agonist” (J Med Chem, 2016).

What is called half-life is the time in which the quantity being followed falls by half. In general, IC50 refers to the concentration at which inhibition is half-maximal. Higher therefore signals lower potency. The term EC50 denotes the concentration giving half of the maximal effect.

Series [1] can be described thus: Half life in 25% human serum by RP-HPLC analysis. The series is classed as ADME, cell-free. In a few lines:
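Peptide at 50 μg/mL final in RPMI with 25% (v/v) human serum, pre-equilibrated at 37 °C. Samples taken at set times into 6% TCA, iced 15 min, spun at 18000g. Supernatant run on C18 RP-HPLC, 25–80% acetonitrile gradient over 15 min at 30 °C, absorbance at 214 and 280 nm.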

Series [2] has as its target T1, Urotensin-2 receptor (Homo sapiens, UniProt Q9UKP6).
T1 sequence (Q9UKP6 whole entry): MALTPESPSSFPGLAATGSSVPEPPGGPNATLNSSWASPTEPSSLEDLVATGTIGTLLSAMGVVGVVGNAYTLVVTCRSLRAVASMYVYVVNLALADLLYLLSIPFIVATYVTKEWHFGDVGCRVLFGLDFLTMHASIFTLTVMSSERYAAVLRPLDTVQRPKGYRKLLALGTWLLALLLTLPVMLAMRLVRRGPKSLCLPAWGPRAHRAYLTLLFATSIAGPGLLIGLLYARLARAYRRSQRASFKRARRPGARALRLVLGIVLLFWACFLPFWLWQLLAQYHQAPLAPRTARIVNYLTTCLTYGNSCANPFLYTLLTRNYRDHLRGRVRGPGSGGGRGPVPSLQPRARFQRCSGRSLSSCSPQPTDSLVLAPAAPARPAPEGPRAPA
In words: Displacement of [125I-Tyr9]-U-II from human U-IIR expressed in HEK293-A cells incubated for 30 mins by gamma counting based competition radioligand binding assay. It is filed as cell-based. A general note: Displacement assays read how much labelled ligand stays bound in the presence of the test substance.

Series [3] has as its target T1, Urotensin-2 receptor. Kind of series: Agonist activity at human U-IIR expressed in HEK293-A cells by Fluo4-AM dye based intracellular calcium mobilization assay. It is filed as functional, cell-based. (In general: A change in cytosolic calcium serves as a functional read-out for many receptors and channels.)
Series [4] concerns VSMC. In words: Agonist activity at U-IIR in pig aorta VSMC assessed as increase of ERK1/2 phosphorylation incubated for 15 mins by Western blot analysis relative to control. The following applies: Sus scrofa, filed as agonist. The method in brief: (§1)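 Primary smooth muscle cells from aortas of 4–6-month-old domestic pigs, grown from minced-tissue explants and used at passages 5–10. Cells were grown to 80% confluence, then exposed to peptide at 5 or 500 nM in 0.1% FCS/DMEM for 15 min. Lysates were taken in Tris/SDS buffer and probed on Western blot for phospho-ERK1/2 (Thr202/Tyr204). Signal was normalized to total ERK1/2 and to the untreated control. n = 2–4 independent experiments, each with 3–6 replicates.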
(In western blotting, separated proteins are transferred to a membrane and probed.)

Series [5] deals with VSMC. In words: Agonist activity at U-IIR in pig aorta VSMC assessed as increase of ERK1/2 phosphorylation at 500 nM incubated for 15 mins by Western blot analysis relative to control. The settings on record: Sus scrofa, filed as agonist. The method in brief: as §1
Series [6] has as its system VSMC. In words: Agonist activity at U-IIR in pig aorta VSMC assessed as increase of ERK1/2 phosphorylation at 5 nM incubated for 15 mins by Western blot analysis relative to control. The following applies: Sus scrofa. The method in brief: as §1

Calls of active or inactive are those of the source. The calls are words filed in the database; no cut-off is given here. Numbered stars: 1 amine (or outer) side, 2 acyl side, 3 side chain; on linkers, the order of the positions; unused ones are H or OH. Bridge positions count the residues as written; N and C are the ends. Square brackets hold non-standard residues; d marks the D form. Peptide text beside a SMILES is read from it. ξ: configuration not given here. Tyr(3-NO2) = N[C@@H](Cc1ccc(O)c([N+](=O)[O-])c1)C(=O)O; X1 = O=C([C@H](Cc1ccc(O)c(S(=O)(=O)O)c1)N[*:1])[*:2]; 2Nal = N[C@@H](Cc1ccc2ccccc2c1)C(=O)O; ξ2Nal = NC(Cc1ccc2ccccc2c1)C(=O)O

Turning to `CCC(NC(=O)[C@H](Cc1ccc(O)c([N+](=O)[O-])c1)NC(=O)[C@H](CCCCN)NC(=O)[C@H](Cc1c[nH]c2ccccc12)NC(=O)[C@H](Cc1c[nH]c2ccccc12)NC(=O)[C@@H](N)CC(N)=O)C(N)=O` (some centres undefined), the half-life in series [1] turned out to be 55 min. In series [2], the IC50 worked out at 1090 nM. Moreover, the 50% effective concentration (EC50) in series [3] came to 3.47 nM. The corresponding values for `CCC(NC(=O)[C@H](Cc1ccc(O)cc1)NC(=O)[C@H](CCCCN)NC(=O)[C@H](Cc1c[nH]c2ccccc12)NC(=O)[C@H](Cc1c[nH]c2ccccc12)NC(=O)[C@@H](N)CC(N)=O)C(N)=O` (some centres undefined) are 50 min, greater than 10000 nM and 60 nM. With `CCC(NC(=O)[C@H](Cc1ccc(O)cc1)NC(=O)[C@H](CCCCN)NC(=O)[C@H](Cc1c[nH]c2ccccc12)NC(=O)C(Cc1ccc2ccccc2c1)NC(=O)[C@@H](N)CC(N)=O)C(N)=O` (some centres undefined), the half-life in series [1] came out at 34 min. Besides, the IC50 in series [2] is 7880 nM. Moreover, the EC50 in series [3] was 108 nM. In the case of `CCC(NC(=O)[C@H](Cc1ccc(O)cc1)NC(=O)[C@H](CCCCN)NC(=O)[C@H](Cc1c[nH]c2ccccc12)NC(=O)[C@H](Cc1c[nH]c2ccccc12)NC(=O)[C@H](N)CC(N)=O)C(N)=O` (some centres undefined), the Activity entry in series [4] was “Dose-dependent effect”. In addition, the fold change (FC) in series [5] was found to be 1.9. The compound also gave a half-life in series [1] of 3120 min. The compound further returned an IC50 in series [2] of 4830 nM. Moreover, in series [6], the outcome was inactive. In addition, the EC50 in series [3] worked out at 23 nM. In turn, `CCC(NC(=O)[C@H](Cc1ccc(O)cc1)NC(=O)[C@H](CCCCN)NC(=O)[C@H](Cc1c[nH]c2ccccc12)NC(=O)[C@H](Cc1ccc2ccccc2c1)NC(=O)[C@H](N)CC(N)=O)C(N)=O` (some centres undefined) gave a half-life in series [1] of 770 min. Besides, in series [2], the half-inhibitory concentration (IC50) came to 4890 nM. In series [3], the EC50 was 25.5 nM. For the compound `CC(C)[C@H](NC(=O)[C@@H]1CSSC[C@H](NC(=O)[C@H](CC(=O)O)NC(=O)[C@@H]2CCCN2C(=O)[C@@H](NC(=O)[C@@H](N)CCC(=O)O)[C@@H](C)O)C(=O)N[C@@H](Cc2ccccc2)C(=O)N[C@@H](Cc2c[nH]c3ccccc23)C(=O)N[C@@H](CCCCN)C(=O)N[C@@H](Cc2ccc(O)cc2)C(=O)N1)C(=O)O`, in series [4], the Activity entry was “Dose-dependent effect”. In addition, the fold change (FC) in series [5] was found to be 2.4. Besides, the outcome in series [6] was inactive.

With `NCCCC[C@@H]1NC(=O)[C@H](Cc2c[nH]c3ccccc23)NC(=O)[C@H](Cc2ccccc2)NC(=O)[C@@H](N)CSSC[C@@H](C(N)=O)NC(=O)[C@H](Cc2ccc(O)cc2)NC1=O` (H-CFWKYC-NH2; disulfide 1-6), the EC50 in series [3] stood at 3.8 nM. Same read-out and setting: next, `CC(C)[C@H](NC(=O)[C@@H]1CSSC[C@H](N)C(=O)N[C@@H](Cc2ccccc2)C(=O)N[C@@H](Cc2c[nH]c3ccccc23)C(=O)N[C@@H](CCCCN)C(=O)N[C@@H](Cc2ccc(O)cc2)C(=O)N1)C(N)=O` (H-CFWKYCV-NH2; disulfide 1-6): 0.83 nM. For the compound `CC(C)[C@H](NC(=O)[C@@H]1CSSC[C@H](NC(=O)[C@@H](N)CC(=O)O)C(=O)N[C@@H](Cc2ccccc2)C(=O)N[C@@H](Cc2c[nH]c3ccccc23)C(=O)N[C@@H](CCCCN)C(=O)N[C@@H](Cc2ccc(O)cc2)C(=O)N1)C(N)=O` (H-DCFWKYCV-NH2; disulfide 2-7), the half-life in series [1] was 372 min. In series [2], this compound gave an IC50 of 0.9 nM. Moreover, in series [3], the EC50 is 0.45 nM. Turning to `CC(C)[C@H](NC(=O)[C@@H]1CSSC[C@H](NC(=O)[C@@H](N)Cc2ccccc2)C(=O)N[C@@H](Cc2ccccc2)C(=O)N[C@@H](Cc2c[nH]c3ccccc23)C(=O)N[C@@H](CCCCN)C(=O)N[C@@H](Cc2ccc(O)cc2)C(=O)N1)C(N)=O` (H-FCFWKYCV-NH2; disulfide 2-7), the EC50 in series [3] worked out at 4.8 nM. As to `NCCCC[C@H](NC(=O)[C@H](Cc1c[nH]c2ccccc12)NC(=O)[C@@H](N)Cc1ccccc1)C(=O)N[C@@H](Cc1ccc(O)cc1)C(N)=O` (H-FWKY-NH2), the EC50 in series [3] stood at 179 nM. Take `COc1ccc(C[C@H](NC(=O)[C@H](CCCCN)NC(=O)[C@H](Cc2c[nH]c3ccccc23)NC(=O)[C@H](Cc2c[nH]c3ccccc23)NC(=O)[C@@H](N)CC(N)=O)C(=O)N[C@@H](CS)C(N)=O)cc1` (H-NWWKY(Me)C-NH2): in series [1], the half-life turned out to be 15 min. This compound displayed a 50% inhibitory concentration (IC50) in series [2] of 890 nM. Also, the concentration giving a half-maximal response (EC50) in series [3] is 10.2 nM. The corresponding values for `NCCCC[C@H](NC(=O)[C@H](Cc1c[nH]c2ccccc12)NC(=O)[C@H](Cc1c[nH]c2ccccc12)NC(=O)[C@@H](N)CC(N)=O)C(=O)N[C@@H](Cc1ccc(O)c([N+](=O)[O-])c1)C(=O)N[C@@H](CS)C(N)=O` (H-NWWK[Tyr(3-NO2)]C-NH2) are 23 min, 163 nM and 15.7 nM. The corresponding values for `NCCCC[C@H](NC(=O)[C@H](Cc1c[nH]c2ccccc12)NC(=O)[C@H](Cc1c[nH]c2ccccc12)NC(=O)[C@@H](N)CC(N)=O)C(=O)N[C@@H](Cc1ccc(O)c(S(=O)(=O)O)c1)C(=O)N[C@@H](CS)C(N)=O` (H-NWWK[X1]C-NH2) are 11 min, greater than 10000 nM and 330 nM.

For `NCCCC[C@H](NC(=O)[C@H](Cc1c[nH]c2ccccc12)NC(=O)[C@H](Cc1ccc2ccccc2c1)NC(=O)[C@@H](N)CC(N)=O)C(=O)N[C@@H](Cc1ccc(O)c([N+](=O)[O-])c1)C(=O)N[C@@H](CS)C(N)=O` (H-N[2Nal]WK[Tyr(3-NO2)]C-NH2), the half-life in series [1] was found to be 37 min. This compound showed an IC50 in series [2] of 430 nM. In addition, in series [3], the half-maximal effective concentration (EC50) is 8.13 nM. The corresponding values for `NCCCC[C@H](NC(=O)[C@H](Cc1c[nH]c2ccccc12)NC(=O)C(Cc1ccc2ccccc2c1)NC(=O)[C@@H](N)CC(N)=O)C(=O)N[C@@H](Cc1ccc(O)cc1)C(=O)N[C@@H](CS)C(N)=O` (some centres undefined) (H-N[ξ2Nal]WKYC-NH2) are 17 min, 3060 nM and 74.9 nM. With `NCCCC[C@H](NC(=O)[C@H](Cc1c[nH]c2ccccc12)NC(=O)[C@@H](N)Cc1ccccc1)C(N)=O` (H-Phe-Trp-Lys-NH2), the EC50 in series [3] was greater than 10000 nM. `CC(C)[C@H](NC(=O)[C@@H]1CSSC[C@H](NC(=O)[C@@H](N)CCC(N)=O)C(=O)N[C@@H](Cc2ccccc2)C(=O)N[C@@H](Cc2c[nH]c3ccccc23)C(=O)N[C@@H](CCCCN)C(=O)N[C@@H](Cc2ccc(O)cc2)C(=O)N1)C(N)=O` (H-QCFWKYCV-NH2; disulfide 2-7): the 50% effective concentration (EC50) in series [3] is 1.99 nM. Still for that read-out and setting: with `CC(C)[C@H](NC(=O)[C@@H]1CSSC[C@H](NC(=O)[C@@H](N)[C@@H](C)O)C(=O)N[C@@H](Cc2ccccc2)C(=O)N[C@@H](Cc2c[nH]c3ccccc23)C(=O)N[C@@H](CCCCN)C(=O)N[C@@H](Cc2ccc(O)cc2)C(=O)N1)C(N)=O` (H-TCFWKYCV-NH2; disulfide 2-7) the figure was 3.9 nM; with `NCCCC[C@H](NC(=O)[C@@H](N)Cc1c[nH]c2ccccc12)C(=O)N[C@@H](Cc1ccc(O)cc1)C(N)=O` (H-Trp-Lys-Tyr-NH2), greater than 10000 nM; with H-CFWKY-NH2, 201 nM. Consider H-DHFWKYCV-NH2, for which the EC50 in series [3] worked out at 29.8 nM. On the same count and under the same terms, with H-DNFWKYCV-NH2 the figure was 155 nM. H-DVFWKYCV-NH2: the half-life in series [1] stood at 19 min. The IC50 in series [2] was found to be 300 nM. Besides, the concentration for a half-maximal effect (EC50) in series [3] amounted to 32.6 nM. Turning to H-FWKYC-NH2, the EC50 in series [3] was determined as 141 nM. As to H-NWWKYC-NH2, the half-life in series [1] was 19 min. Also, the half-maximal inhibitory concentration (IC50) in series [2] was determined as 1550 nM. Besides, the concentration for a half-maximal effect (EC50) in series [3] turned out to be 10 nM.

On to H-NWWKYD-NH2, for which the EC50 in series [3] was 50.4 nM. The same measure, in the same setting: next, H-NWWKYE-NH2: 65.6 nM.

Turning to H-NWWKYS-NH2, the 50% effective concentration (EC50) in series [3] stood at 91.5 nM. With H-NWWKYT-NH2, in series [3], the concentration giving a half-maximal response (EC50) came out at 143 nM. With H-QVFWKYCV-NH2, in series [3], the EC50 was determined as 9.63 nM. Same read-out and setting: with H-TVFWKYCV-NH2 the figure was 11.2 nM.

Consider H-TWWKYC-NH2, for which, in series [3], the 50% effective concentration (EC50) was 103 nM.
